Source: ChEMBL document CHEMBL2150955, “Design, synthesis and evaluation of N-(substituted benzothiazol-2-yl)amides as anticonvulsant and neuroprotective” (Eur J Med Chem, 2012)
The source made the active and inactive calls. The rule behind the calls is not given here.

Key:
[1] = test system: Mus musculus; assay: Hepatotoxicity in mouse assessed as effect on alkaline phosphatase level at 30 mg/kg/day, po dosed for 2 weeks relative to control; assay type: toxicity, organism-based; design: route oral; settings: in vivo, 336 h
In short: (§1)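 Serum SGOT, SGPT, alkaline phosphatase, total albumin and total protein were measured in treated mice against controls (n = 6). Data were analysed by ANOVA followed by Student's t test.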

[2] = test system: Mus musculus; assay: CNS depressant activity in mouse assessed as immobility time at 100 mg/kg, ip measured 60 mins post dose by porsolt's swimming pool test; assay type: organism-based; design: dose 100 mg/kg, route intraperitoneal; settings: in vivo, 1 h
In short: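 Behavioral depression was measured by Porsolt's swim test in albino mice of either sex. Immobility time (s) was recorded 24 h before as the control and again 60 min after treatment. Values are mean ± SEM of six mice, compared with Student's t test.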

[3] = test system: Mus musculus; assay: Anticonvulsant activity in ip dosed mouse assessed as compound concentration causing protection against subcutaneous pentylenetetrazol-induced seizures in half or more test animals after 0.5 hrs; assay type: functional; settings: read-out: MED
In short: (§2)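 Albino mice of either sex (25-30 g), housed under standard conditions with free access to pellet diet and water. Compounds given at 30, 100 and 300 mg/kg (n = 6). MES and scPTZ seizures were read at 0.5 h and 4 h. The value recorded is the minimum dose protecting half or more of the mice; 300 mg/kg is the maximum dose.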

[4] = test system: Mus musculus; assay: Neurotoxicity in mouse assessed as minimal motor impairment at 300 mg/kg, ip after 4 hrs by rotarod test; assay type: toxicity, organism-based; design: dose 300 mg/kg, route intraperitoneal; settings: in vivo
In short: (§3)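 Albino mice of either sex (25-30 g) received 30, 100 or 300 mg/kg (n = 6). Neurological deficit was assessed on the rotarod at 0.5 h and 4 h. The value recorded is the minimum dose producing neurotoxicity in half or more of the mice; 300 mg/kg is the maximum dose.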

[5] = test system: Mus musculus; assay: Anticonvulsant activity in ip dosed mouse assessed as compound concentration causing protection against maximal electroshock-induced seizures in half or more test animals after 0.5 hrs; assay type: functional; settings: read-out: MED; in short: as §2
[6] = test system: Mus musculus; assay: Anticonvulsant activity in ip dosed mouse assessed as compound concentration causing protection against subcutaneous pentylenetetrazol-induced seizures in half or more test animals after 4 hrs; assay type: functional; settings: read-out: MED; in short: as §2
[7] = test system: Mus musculus; assay: Hepatotoxicity in mouse assessed as effect on SGOT level at 30 mg/kg, po after 2 weeks relative to control; assay type: toxicity, organism-based; design: dose 30 mg/kg, route oral; settings: in vivo, 336 h; in short: as §1
[8] = test system: Mus musculus; assay: Neuroprotective activity in acrylamide-intoxicated mouse assessed as reduction in brain malonaldehyde level at 50 mg/kg, ip dosed 3 days/week for 3 weeks administered 10 mins before acrylamide challenge by TBARS detection assay; assay type: functional, organism-based; design: dose 50 mg/kg
In short: (§4)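 Mice were given acrylamide to induce brain degeneration, with compound administered 10 min before the acrylamide. Brain MDA (lipid peroxidation) and LDH activity were measured against controls. Values are mean ± SEM of six animals, compared with Student's t test.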

[9] = test system: Mus musculus; assay: Neurotoxicity in mouse assessed as minimal motor impairment at 300 mg/kg, ip after 0.5 hrs by rotarod test; assay type: toxicity, organism-based; design: dose 300 mg/kg, route intraperitoneal; settings: in vivo; in short: as §3
[10] = test system: Mus musculus; assay: Hepatotoxicity in mouse assessed as effect on SGPT level at 30 mg/kg/day, po dosed for 2 weeks relative to control; assay type: toxicity, organism-based; design: route oral; settings: in vivo, 336 h; in short: as §1
[11] = test system: Mus musculus; assay: Hepatotoxicity in mouse assessed as effect on total protein level at 30 mg/kg/day, po dosed for 2 weeks relative to control; assay type: toxicity, organism-based; design: route oral; settings: in vivo, 336 h; in short: as §1
[12] = test system: Mus musculus; assay: Hepatotoxicity in mouse assessed as effect on total albumin level at 30 mg/kg/day, po dosed for 2 weeks relative to control; assay type: toxicity, organism-based; design: route oral; settings: in vivo, 336 h; in short: as §1
[13] = test system: Mus musculus; assay: Neuroprotective activity in acrylamide-intoxicated mouse assessed as reduction in brain LDH level at 50 mg/kg, ip dosed 3 days/week for 3 weeks administered 10 mins before acrylamide challenge by spectrophotometry; assay type: functional, organism-based; design: dose 50 mg/kg; in short: as §4
[14] = test system: Mus musculus; assay: Anticonvulsant activity in ip dosed mouse assessed as compound concentration causing protection against maximal electroshock-induced seizures in half or more test animals after 4 hrs; assay type: functional; settings: read-out: MED; in short: as §2
[15] = test system: Mus musculus; assay: Hepatotoxicity in mouse assessed as morphological changes in hepatic parenchyma at 30 mg/kg/day, po dosed for 2 weeks by Harris haematoxylin-eosin staining based […] microscopic analysis relative to control; assay type: toxicity, organism-based; design: route oral; settings: in vivo, 336 h
[16] = test system: Mus musculus; assay: Protective index, ratio of TD50 for mouse to ED50 for anticonvulsant activity in mouse by subcutaneous pentylenetetrazol-induced seizure test; assay type: functional
[17] = test system: Mus musculus; assay: Hepatotoxicity in mouse assessed as hepatocytes degeneration at 30 mg/kg/day, po dosed for 2 weeks by Harris haematoxylin-eosin staining based […] microscopic analysis relative to control; assay type: toxicity, organism-based, Hepatocyte; design: route oral; settings: 336 h
[18] = test system: Mus musculus; assay: Anticonvulsant activity in ip dosed mouse assessed as protection against maximal electroshock-induced seizures; assay type: functional
[19] = Neurotoxicity in ip dosed mouse after 30 mins by rotarod test; assay type: toxicity, organism-based; settings: in vivo
[20] = test system: Mus musculus; assay: Hepatotoxicity in mouse assessed as liver necrosis at 30 mg/kg/day, po dosed for 2 weeks by Harris haematoxylin-eosin staining based […] microscopic analysis relative to control; assay type: toxicity, organism-based; design: route oral; settings: in vivo, 336 h
[21] = organism: Mus musculus; assay: Protective index, ratio of TD50 for mouse to ED50 for anticonvulsant activity in mouse by maximal electroshock-seizure test; assay type: functional
[22] = test system: Mus musculus; assay: Anticonvulsant activity in ip mouse assessed as protection against subcutaneous pentylenetetrazol-induced seizures; assay type: functional
In short: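 This is the Phase II quantitation in albino mice of either sex (25-30 g). […] TD50 came from the rotarod test, read 30 min after dosing. The protective index is TD50/ED50.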

[23] = test system: Mus musculus; assay: Increase in GABA level in mouse brain at 30 mg/kg, po dosed for 7 days by spectrophotometry relative to control; assay type: functional
[24] = test system: Mus musculus; assay: Hepatotoxicity in mouse assessed as hepatic inflammation at 30 mg/kg/day, po dosed for 2 weeks by Harris haematoxylin-eosin staining based […] microscopic analysis relative to control; assay type: toxicity, organism-based; design: route oral; settings: in vivo, 336 h
[25] = test system: Mus musculus; assay: Anticonvulsant activity in mouse assessed as protection against subcutaneous pentylenetetrazol-induced seizures at 300 mg/kg, ip after 4 hrs; assay type: functional, organism-based; design: dose 300 mg/kg; in short: as §2
[26] = test system: Mus musculus; assay: Anticonvulsant activity in mouse assessed as protection against subcutaneous pentylenetetrazol-induced seizures at 300 mg/kg, ip after 0.5 hrs; assay type: functional, organism-based; design: dose 300 mg/kg; in short: as §2
[27] = test system: Mus musculus; assay: Neurotoxicity in ip dosed mouse assessed as minimal motor impairment after 4 hrs by rotarod test; assay type: toxicity, organism-based; settings: in vivo; in short: as §3
[28] = test system: Mus musculus; assay: Anticonvulsant activity in mouse assessed as protection against maximal electroshock-induced seizures at 300 mg/kg, ip after 4 hrs; assay type: functional, organism-based; design: dose 300 mg/kg; in short: as §2
[29] = test system: Mus musculus; assay: Neurotoxicity in ip dosed mouse assessed as minimal motor impairment after 0.5 hrs by rotarod test; assay type: toxicity, organism-based; settings: in vivo; in short: as §3
[30] = test system: Mus musculus; assay: Anticonvulsant activity in mouse assessed as protection against maximal electroshock-induced seizures at 300 mg/kg, ip after 0.5 hrs; assay type: functional, organism-based; design: dose 300 mg/kg; in short: as §2

Time [2] [s] | SMILES | minimal effective dose [3] [mg/kg] | Activity [4] | minimal effective dose [5] [mg/kg] | minimal effective dose [6] [mg/kg] | Activity [9] | minimal effective dose [14] [mg/kg] | Activity [25] | Activity [26] | MTC [27] [mg/kg] | Activity [28] | further results
134.5 | O=C(CCC(=O)c1ccccc1)Nc1nc2ccc(Cl)cc2s1 | 300 | Non-toxic | 300 | 300 | Non-toxic | 300 |  |  |  |  | Activity [1]: Non-toxic; Activity [7]: Non-toxic; Activity [8]: Active; Activity [10]: Non-toxic; Activity [11]: Non-toxic; Activity [12]: Non-toxic; Activity [13]: Active
135.6 | COc1ccc2nc(NC(=O)CCC(=O)c3ccccc3)sc2c1 | 100 | Non-toxic | 30 | 100 | Non-toxic | 30 |  |  |  |  | Activity [15]: Non-toxic; Ratio TD50/ED50 [16]: 4; Activity [1]: Non-toxic; Activity [17]: Non-toxic; ED50 [18]: 41 mg/kg; TD50 at 0.5 h [19]: 348 mg/kg; Activity [7]: Non-toxic; Activity [20]: Non-toxic; Ratio TD50/ED50 [21]: 8.4; ED50 [22]: 85.2 mg/kg; Activity [8]: Active; Activity [10]: Non-toxic; Activity [11]: Non-toxic; fold change (FC) [23]: 1.8; Activity [12]: Non-toxic; Activity [13]: Active; Activity [24]: Non-toxic
166.1 | O=C(CCC(=O)c1ccccc1)Nc1nc2ccc([N+](=O)[O-])cc2s1 |  |  | 300 |  | Non-toxic |  | inactive | inactive | 300 | inactive | 
154.3 | O=C(Nc1nc2ccc([N+](=O)[O-])cc2s1)c1ccccc1C(=O)c1ccccc1 |  |  | 300 |  |  |  | inactive | inactive | 300 | inactive | MTC [29]: 300 mg/kg
180 | Cc1ccc2nc(NC(=O)c3ccccc3C(=O)c3ccccc3)sc2c1 | 300 | Non-toxic | 300 |  | Non-toxic |  | inactive |  |  | inactive | 
172.3 | CC(=O)c1ccc2nc(NC(=O)c3ccccc3C(=O)c3ccccc3)sc2c1 |  | Non-toxic |  | 300 | Non-toxic | 300 |  | inactive |  |  | Activity [30]: inactive
179.1 | O=C(Nc1nc2ccc(Br)cc2s1)c1ccccc1C(=O)c1ccccc1 |  |  | 300 |  |  |  | inactive | inactive | 300 | inactive | MTC [29]: 300 mg/kg
157 | O=C(Nc1nc2ccc(Cl)cc2s1)c1ccccc1C(=O)c1ccccc1 |  | Non-toxic |  | 300 | Non-toxic | 100 |  | inactive |  |  | Activity [30]: inactive
146.6 | O=C(CCC(=O)c1ccccc1)Nc1nc2cc(Cl)c(F)cc2s1 |  | Non-toxic | 300 |  | Non-toxic | 300 | inactive | inactive |  |  | 
